Screening results from PubChem.
An excerpt weighted towards active compounds, which were near 2.7% of everything screened.
PREPL inhibitor: PREPL enzyme inhibitors, primary screen, biochemical, fluorescence polarization. AID 2751, 2010. 320,000 tested, 0.68% active. Prolyl endopeptidase-like (Homo sapiens), Q4J6C6. recombinant PREPL, fluorescence polarization activity-based probe. inhibition, % at 5.96 µM;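 further: 0% = enzyme with DMSO and 100% = wells lacking enzyme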
Lipid droplet: inhibitors of hepatocyte lipid droplet formation, primary screen, imaging, high-throughput imaging, BODIPY stain. AID 1656, 2009. inhibition, % at 6.5 µM. AML12 mouse hepatocytes, oleate lipid droplets. 240,000 tested, 0.4% active;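 active means lipid droplet intensity inhibited by at least 50%, with more than 500 cells counted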
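Material: mouse AML12 hepatocyte cell line, fixed after treatment; Timing: compound with oleate, overnight; Technique: high-content imaging of BODIPY-stained droplets and DAPI nuclei; Probe or stimulus: oleate, 100 µM final; Dosing: compound at 6.5 µM only.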
MC4R barr agon: MC4R agonists recruiting beta-arrestin, primary screen, cell-based, luminescence, agonist arm of biased-ligand search; Melanocortin receptor 4 (Homo sapiens), P32245; U2OS MC4R beta-arrestin complementation; percent of melanotan II response, DMSO zero; activation, % at 8.9 µM; 360,000 tested, 0.98% active; AID 540308, 2011;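 active means activation above a per-plate cutoff, the mean activation of sample wells on that plate plus 3 SD, cut at about 8% in these data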
Target sequence (P32245 whole entry, looked up): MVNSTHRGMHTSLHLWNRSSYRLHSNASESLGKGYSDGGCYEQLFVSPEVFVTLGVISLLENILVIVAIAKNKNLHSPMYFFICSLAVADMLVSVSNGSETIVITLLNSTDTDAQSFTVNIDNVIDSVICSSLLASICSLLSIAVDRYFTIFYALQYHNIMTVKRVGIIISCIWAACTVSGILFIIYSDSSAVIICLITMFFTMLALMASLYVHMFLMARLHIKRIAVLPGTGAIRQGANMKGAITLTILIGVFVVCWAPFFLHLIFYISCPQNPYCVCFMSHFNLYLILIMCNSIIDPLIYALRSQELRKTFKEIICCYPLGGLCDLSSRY
MC4R antag cAMP: MC4R antagonists of cAMP signaling, primary screen, cell-based, TR-FRET, antagonist arm of biased-ligand search; MC4R-expressing cells, MTII-stimulated cAMP, LANCE TR-FRET; inhibition, % at 6.5 µM; 360,000 tested, 0.48% active;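 active means inhibition above its plate's cutoff, the mean of tested wells on that plate plus 3 SD, cut at about 29% in these data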;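 further: 0% = Melanotan II alone and 100% = Melanotan II plus saturating MCL0020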
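System – human MC4R-expressing U2OS cells · Also added – Melanotan II · Dosing – one concentration, 6.5 µM nominal · Timing – 30-min compound, 1-h challenge, 1-h detection, room temperature · Measured by – Eu-cAMP/anti-cAMP TR-FRET, emission 671 nm · Replicates – singlicate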
NTR1 agonist: agonists of human NTR1, primary screen, imaging, U2OS cells, beta-arrestin-GFP, high content; Neurotensin receptor type 1 (Homo sapiens), P30989; NTR1-U2OS beta-arrestin-GFP spot imaging, agonist mode; activation, % at 20 µM; 330,000 tested, 0.17% active; AID 493036, 2011;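 active means activation at or above 40% of the spot to cytoplasm intensity ratio, with at least 20 cells analyzed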;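 further: 0% = DMSO without peptide and 100% = 100 nM NTR1 peptide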
m5-HT2A agonist: mouse Htr2a agonists via beta-arrestin recruitment, primary screen, cell-based, luminescence; 5-hydroxytryptamine receptor 2A (Mus musculus), P35363; CHO-K1 mHTR2A beta-arrestin complementation; percent of 30 µM serotonin response; activation, % at 7.6 µM; 360,000 tested, 0.66% active;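 active means activation above a run cutoff, the mean activation of all tested compounds plus 3 SD, cut at about 14% in these data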;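 further: 0% = plate median of compound wells and 100% = 30 µM serotonin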
PREPL confirm: human PREPL enzyme inhibitors, confirmation, biochemical, fluorescence polarization; shares compounds with PREPL inhibitor; recombinant PREPL, fluorescence polarization activity probe; inhibition, % at 5.96 µM; 2,000 tested, 67% active;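 further: 0% = protein with DMSO and 100% = wells lacking protein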
* = called active by the depositor. Unless noted, no stated cut-off is given here; in the data, active means inhibition above about 43%; inactive means the rest.

What do the screens show for `CC(=O)N1CCN(c2ccc(NCc3cccc(C)c3)cc2)CC1`?
PREPL inhibitor: 59.2*; MC4R barr agon: 0.8; MC4R antag cAMP: 1.9; NTR1 agonist: 0.1; m5-HT2A agonist: 2.2; PREPL confirm: 34.4

Results for COc1cc(/C=C2/SC(=S)N(CC(=O)O)C2=O)ccc1OC(=O)c1cccs1 ?
PREPL inhibitor: 58.5*; Lipid droplet: -0.9; MC4R barr agon: -2.1; MC4R antag cAMP: 1.8; NTR1 agonist: 0.1; m5-HT2A agonist: 1.8; PREPL confirm: 62.1*

Results for Nc1cc(S(=O)(=O)Nc2ccccc2Cl)ccc1N1CCCCC1 ?
PREPL inhibitor: 2.0; MC4R barr agon: 2.1; MC4R antag cAMP: 3.4; NTR1 agonist: 20.1; m5-HT2A agonist: 5.4

What do the screens show for `C[C@@H]1CN([C@@H](C)CO)C(=O)Cc2cc(NC(=O)Nc3cccc4ccccc34)ccc2O[C@@H]1CN(C)S(C)(=O)=O`?
PREPL inhibitor: 44.7*; MC4R barr agon: -1.8; MC4R antag cAMP: 6.1; NTR1 agonist: 3.2; m5-HT2A agonist: 3.4; PREPL confirm: 42.5

What do the screens show for `Cn1c(N/N=C/c2c[nH]c3ccccc23)nc2ccccc21`?
PREPL inhibitor: 52.7*; MC4R barr agon: -0.1; MC4R antag cAMP: 7.1; NTR1 agonist: 0.2; m5-HT2A agonist: -7.7; PREPL confirm: 65.1*

What do the screens show for `Cc1cc(Br)c(NC(=O)Cn2c([N+](=O)[O-])cnc2C)cc1C`?
PREPL inhibitor: 8.0; Lipid droplet: -0.2; MC4R barr agon: -0.7; MC4R antag cAMP: -4.4; NTR1 agonist: -1.4; m5-HT2A agonist: 5.0

What do the screens show for `Cc1ccc(S(=O)(=O)CCC(=O)OCC(=O)NCCc2ccccc2)cc1`?
PREPL inhibitor: 1.0; MC4R barr agon: -3.3; MC4R antag cAMP: -1.1; NTR1 agonist: 2.0; m5-HT2A agonist: 5.2

What do the screens show for `COc1c(O)ccc(/C=C(\C#N)c2nc3ccccc3[nH]2)c1[N+](=O)[O-]`?
PREPL inhibitor: 55.9*; Lipid droplet: 20.0; MC4R barr agon: -1.9; MC4R antag cAMP: 5.3; NTR1 agonist: 0.1; m5-HT2A agonist: -3.7; PREPL confirm: 16.1

How did CC(C)C[C@H]1CNC(=O)C(=O)N1C[C@H]1CCCN1C[C@H](CC(C)C)N1C[C@H](CC(C)C)N(CCc2ccccc2)C(=O)C1=O do in these assays?
m5-HT2A agonist: 4.1

How did Cn1cnnc1SCC(=O)Nc1ccc2ccccc2c1 do in these assays?
PREPL inhibitor: 9.9; MC4R barr agon: 0.8; MC4R antag cAMP: -0.5; NTR1 agonist: -1.3; m5-HT2A agonist: -3.4

How did O=C1CN(C(=O)CSc2nc3cc(Cl)ccc3c(=O)n2Cc2ccccc2)c2ccccc2N1 do in these assays?
PREPL inhibitor: -11.2; Lipid droplet: -0.5; MC4R barr agon: -5.4; MC4R antag cAMP: 13.7; NTR1 agonist: -0.3; m5-HT2A agonist: 5.3

How did O=C(O)c1ccc(Cl)c(NC(=O)C2CCCN2S(=O)(=O)c2cccc3nsnc23)c1 (configuration not stated) do in these assays?
PREPL inhibitor: 68.6*; MC4R barr agon: -1.3; MC4R antag cAMP: -2.0; NTR1 agonist: 0.5; m5-HT2A agonist: -2.2; PREPL confirm: 0.3

Results for Oc1cccc(Nc2nc(O)c(/C=C3\C=Nc4ccccc43)s2)c1 ?
PREPL inhibitor: 53.4*; Lipid droplet: 17.4; MC4R barr agon: 3.1; MC4R antag cAMP: -3.1; NTR1 agonist: 3.0; m5-HT2A agonist: -8.8; PREPL confirm: 52.0*

What do the screens show for `CCN(CC(=O)Nc1ccc2c(c1)OCCO2)C(=O)c1cc(=O)[nH]c2ccccc12`?
PREPL inhibitor: -7.2; MC4R barr agon: 3.2; MC4R antag cAMP: 17.9; NTR1 agonist: 1.1; m5-HT2A agonist: -3.2

Results for COc1ccc(NC2SC(=O)N(C)C2=O)cc1 (configuration not stated) ?
PREPL inhibitor: -12.1; Lipid droplet: 12.2; MC4R barr agon: -0.3; MC4R antag cAMP: 5.2; NTR1 agonist: -0.6; m5-HT2A agonist: -2.0

How did C[C@H](CO)N1C[C@H](C)[C@@H](CN(C)S(=O)(=O)c2cccs2)Oc2c(NC(=O)Cc3ccccc3)cccc2C1=O do in these assays?
PREPL inhibitor: 43.4*; MC4R barr agon: -1.1; MC4R antag cAMP: 1.4; NTR1 agonist: 0.8; m5-HT2A agonist: 0.9; PREPL confirm: 35.9

What do the screens show for `Cc1cc(/C=C(/C#N)c2nc3ccccc3[nH]2)c(C)n1-c1cccc([N+](=O)[O-])c1`?
PREPL inhibitor: 43.6*; Lipid droplet: 20.5; MC4R barr agon: -1.6; MC4R antag cAMP: 1.9; NTR1 agonist: 2.6; m5-HT2A agonist: -4.3; PREPL confirm: 38.5

Results for CN(C)c1ccc(C(O)P(=O)(OCc2ccccc2)c2ccc(N(C)C)cc2)cc1 (configuration not stated) ?
PREPL inhibitor: 50.7*; Lipid droplet: -3.5; MC4R barr agon: -1.2; MC4R antag cAMP: 8.2; NTR1 agonist: 2.4; m5-HT2A agonist: -5.5; PREPL confirm: 52.6*

Results for Cc1ccc2nc(-c3ccccn3)c(NC3CCCC3)n2c1 ?
PREPL inhibitor: 64.1*; Lipid droplet: -12.0; MC4R barr agon: -2.3; MC4R antag cAMP: 2.6; NTR1 agonist: 0.0; m5-HT2A agonist: -2.5; PREPL confirm: 69.7*

How did Cc1cc(/C=C2\SC(=Nc3ccc(F)cc3)NC2=O)c(C)n1-c1ccc(S(N)(=O)=O)cc1 do in these assays?
PREPL inhibitor: 54.0*; Lipid droplet: -7.8; MC4R barr agon: -2.6; MC4R antag cAMP: -14.9; NTR1 agonist: 6.4; m5-HT2A agonist: 0.0; PREPL confirm: 53.0*

Results for O=C(C[C@@H]1C/C=C\C[C@@H](Cc2ccc(F)cc2)C(=O)OC[C@@H]2CCCN2C1=O)N[C@H](CO)Cc1ccccc1 ?
PREPL inhibitor: 48.1*; MC4R barr agon: -0.7; MC4R antag cAMP: 3.8; NTR1 agonist: -0.5; m5-HT2A agonist: 2.8; PREPL confirm: 54.3*

What do the screens show for `CCCCCC(=O)N1C[C@@H](O)[C@H](n2cc(COC(=O)c3ccccc3)nn2)C[C@@H]1c1ccccc1`?
MC4R barr agon: 1.8; MC4R antag cAMP: 3.8; m5-HT2A agonist: -3.1
